Data set [1] can be described thus: 1-Octanol-PBS buffer partition coefficient, log P of the compound at 0.37 MBq after 2 mins by gamma counting analysis. Type of data set: physicochemical.
The test system of another data set is Brain. As to the kind of experiment: Ratio of drug level in ddY mouse brain at 13.2 to 20.6 kBq, iv measured at 2 mins to drug level in ddY mouse brain at 13.2 to 20.6 kBq, iv measured at 60 mins. It is filed as ADME, organism-based. Conditions: in vivo. An outline of the steps:
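Tail-vein injection of the 125I tracer (13.2–20.6 kBq, saline with ethanol) into male 5-week-old ddY mice. The ratio is brain uptake (%ID/g) at 2 min divided by brain uptake at 60 min, from groups of 5 animals.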

Data set [2] concerns the target Microtubule-associated protein tau (Homo sapiens, UniProt P10636). As to the kind of experiment: Binding affinity to recombinant human tau (441 amino acid residues) aggregates expressed in Escherichia coli assessed as apparent dissociation constant after 30 mins by fluorescence spectroscopic analysis. Conditions: read-out: Kd(app). An outline of the steps: (§1)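 Tau: human 441-aa tau expressed in E. coli, aggregated at 1 mg/mL in MES buffer pH 6.8 with 0.1 mg/mL heparin, 37 °C for 3 days with shaking. Abeta1-42 aggregated at 0.25 mg/mL in PBS pH 7.4, 37 °C for 42 h with shaking. Aggregates at final 10 µg/mL were incubated with ligand (final 0.02–10 µM) for 30 min at room temperature. Apparent Kd was taken from fluorescence saturation curves at ex 440 nm, em 510 nm (tau) or em 480 nm (Abeta). Mean ± SEM of six independent experiments.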

The species entered for a further data set is Homo sapiens. The experiment in a line: Selectivity ratio of Kd(app) for amyloid beta (1 to 42) (unknown origin) aggregates to Kd(app) for recombinant human tau (441 amino acid residues) aggregates. Summed up:
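Human 441-aa tau, expressed in E. coli, was aggregated at 1 mg/mL (MES pH 6.8, 0.1 mg/mL heparin, 37 °C, 3 days, shaking). Aβ1–42 was aggregated at 0.25 mg/mL (PBS pH 7.4, 37 °C, 42 h). Aggregates were incubated 30 min at room temperature with ligand, and fluorescence read at ex 440 nm, em 510 nm (tau) or 480 nm (Aβ). Apparent Kd came from saturation curves over six independent experiments, and the ratio is Kd(Aβ)/Kd(tau).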

The target of data set [3] is Amyloid-beta precursor protein (Homo sapiens, UniProt P05067). As to the kind of experiment: Binding affinity to amyloid beta (1 to 42) (unknown origin) aggregates assessed as apparent dissociation constant after 30 mins by fluorescence spectroscopic analysis. Conditions: read-out: Kd(app). Summed up:
as §1

Chain of Amyloid-beta precursor protein (P05067 whole entry): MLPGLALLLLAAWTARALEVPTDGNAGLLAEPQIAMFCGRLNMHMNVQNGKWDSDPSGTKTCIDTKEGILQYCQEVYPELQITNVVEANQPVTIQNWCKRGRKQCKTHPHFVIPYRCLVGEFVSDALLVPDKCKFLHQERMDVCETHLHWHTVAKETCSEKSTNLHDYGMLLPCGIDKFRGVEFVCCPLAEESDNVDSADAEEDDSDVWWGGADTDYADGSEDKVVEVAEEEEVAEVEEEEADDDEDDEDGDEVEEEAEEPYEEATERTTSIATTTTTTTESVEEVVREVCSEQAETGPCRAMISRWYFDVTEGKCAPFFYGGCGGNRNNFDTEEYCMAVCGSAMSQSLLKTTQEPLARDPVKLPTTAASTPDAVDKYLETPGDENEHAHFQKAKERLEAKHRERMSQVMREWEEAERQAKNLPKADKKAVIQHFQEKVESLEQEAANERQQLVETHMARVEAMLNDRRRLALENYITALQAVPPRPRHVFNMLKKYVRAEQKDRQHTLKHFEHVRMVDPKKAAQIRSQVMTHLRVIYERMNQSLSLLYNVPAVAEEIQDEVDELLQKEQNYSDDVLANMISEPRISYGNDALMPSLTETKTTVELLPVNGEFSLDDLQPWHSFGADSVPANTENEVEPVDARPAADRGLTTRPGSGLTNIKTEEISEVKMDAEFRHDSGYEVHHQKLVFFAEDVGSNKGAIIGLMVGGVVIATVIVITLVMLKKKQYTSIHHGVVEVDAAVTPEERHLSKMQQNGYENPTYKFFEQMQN
Chain of Microtubule-associated protein tau (P10636 whole entry): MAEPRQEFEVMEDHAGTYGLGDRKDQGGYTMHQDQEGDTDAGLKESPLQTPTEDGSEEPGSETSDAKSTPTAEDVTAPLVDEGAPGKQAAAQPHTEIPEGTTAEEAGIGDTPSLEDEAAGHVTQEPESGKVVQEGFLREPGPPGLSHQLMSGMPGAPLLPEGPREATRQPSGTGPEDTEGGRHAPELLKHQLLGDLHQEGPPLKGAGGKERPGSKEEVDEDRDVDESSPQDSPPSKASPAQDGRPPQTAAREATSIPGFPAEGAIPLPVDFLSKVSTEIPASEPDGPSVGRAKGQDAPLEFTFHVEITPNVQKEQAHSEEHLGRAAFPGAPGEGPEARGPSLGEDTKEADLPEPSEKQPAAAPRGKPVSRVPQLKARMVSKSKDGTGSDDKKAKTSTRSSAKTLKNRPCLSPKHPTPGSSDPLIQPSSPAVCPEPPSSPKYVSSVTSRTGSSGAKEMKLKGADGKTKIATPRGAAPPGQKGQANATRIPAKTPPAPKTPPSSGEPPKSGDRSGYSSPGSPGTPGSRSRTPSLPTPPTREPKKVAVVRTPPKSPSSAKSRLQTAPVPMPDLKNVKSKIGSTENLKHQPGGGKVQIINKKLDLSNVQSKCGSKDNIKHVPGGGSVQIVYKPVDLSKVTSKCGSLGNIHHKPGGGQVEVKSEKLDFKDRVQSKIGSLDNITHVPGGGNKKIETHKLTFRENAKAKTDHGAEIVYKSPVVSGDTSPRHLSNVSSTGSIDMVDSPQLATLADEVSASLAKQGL

On to `CN(C)c1ccc(/N=N/c2nc3ccc([125I])cc3s2)cc1`, for which the log partition coefficient (logP) (as a rule, a log measure of how a compound divides between an organic and an aqueous phase) at 2 min in data set [1] was 3.84. Further, the Ratio in the data set with Brain is 0.33.

As to `CNc1ccc(/C=C/c2nc3ccc(I)cc3[nH]2)cc1`, the Kd was determined as 450 nM in data set [2] and 420 nM in data set [3]. Besides, in the data set filed under Homo sapiens, the Selectivity ratio was found to be 0.93.
